# Measured values reported in ChEMBL document CHEMBL5724801, “EUbOPEN Chemogenomics Library - Multiplex” (2024).
# Where “and” joins values, the source holds several entries; their conditions need not be identical. Identical values can stand only once.
# System: HEK-293T
# Assay: Multiplex assay against HEK293T
# Type: toxicity, cell-based
# Conditions: human
# Outline: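 Live cells were stained at seeding with Hoechst33342, BioTracker Green Microtubule Cytoskeleton Dye, MitoTracker Red and Annexin V Alexa Fluor 680, then imaged on a CQ1 microscope at 37°C and 5% CO2 after compound addition. CellPathfinder machine-learning gating split cells into Hoechst high-intensity objects or normal cells. Normal cells were split into healthy, pyknosed or fragmented nuclei, and pyknosed cells into mitotic or apoptotic. Tubulin, mitochondrial-mass and membrane-permeability phenotypes are per cents of healthy-nucleus cells.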
# [1] = 12 h, 1 µM, compound concentration 1 uM
# [2] = 12 h, 10 µM, compound concentration 10 uM
# [3] = 24 h, 1 µM, compound concentration 1 uM
# [4] = 24 h, 10 µM, compound concentration 10 uM
# [5] = 48 h, 1 µM, compound concentration 1 uM
# [6] = 48 h, 10 µM, compound concentration 10 uM
structure (smiles),measurement,setting,value
O=C(CCCc1ccccc1)Nc1nc2ccccc2c(=O)s1,Population Apoptotic (%),[1],30% and 43%
same,Population Fragmented Nuclei (%),[1],4% and 7%
same,Population Healthy Nuclei (%),[1],83% and 74%
same,Population Hoechst High Intensity Objects (%),[1],6% and 13%
same,Population Membrane Permeable-Phenotype (%),[1],0%
same,Population Mitochondria Different-Phenotype (%),[1],37% and 63%
same,Population Mitotic Cells (%),[1],70% and 56%
same,Population Normal (%),[1],93% and 86%
same,Population Pyknosed Nuclei (%),[1],11% and 17%
same,Population Tubulin-Different-Phenotype (%),[1],32% and 36%
same,Total Cell Count,[1],372 and 267
same,Population Apoptotic (%),[2],30% and 44%
same,Population Fragmented Nuclei (%),[2],10% and 7%
same,Population Healthy Nuclei (%),[2],80% and 74%
same,Population Hoechst High Intensity Objects (%),[2],9% and 27%
same,Population Membrane Permeable-Phenotype (%),[2],0%
same,Population Mitochondria Different-Phenotype (%),[2],47% and 68%
same,Population Mitotic Cells (%),[2],69% and 55%
same,Population Normal (%),[2],90% and 72%
same,Population Pyknosed Nuclei (%),[2],9% and 17%
same,Population Tubulin-Different-Phenotype (%),[2],27% and 26%
same,Total Cell Count,[2],555 and 371
same,Population Apoptotic (%),[3],20% and 45%
same,Population Fragmented Nuclei (%),[3],8% and 9%
same,Population Healthy Nuclei (%),[3],81% and 78%
same,Population Hoechst High Intensity Objects (%),[3],5% and 8%
same,Population Membrane Permeable-Phenotype (%),[3],1% and 0%
same,Population Mitochondria Different-Phenotype (%),[3],21% and 38%
same,Population Mitotic Cells (%),[3],79% and 54%
same,Population Normal (%),[3],94% and 91%
same,Population Pyknosed Nuclei (%),[3],10% and 12%
same,Population Tubulin-Different-Phenotype (%),[3],15% and 13%
same,Total Cell Count,[3],538 and 370
same,Population Apoptotic (%),[4],33% and 52%
same,Population Fragmented Nuclei (%),[4],10% and 8%
same,Population Healthy Nuclei (%),[4],80%
same,Population Membrane Permeable-Phenotype (%),[4],0%
same,Population Mitochondria Different-Phenotype (%),[4],38% and 47%
same,Population Mitotic Cells (%),[4],66% and 47%
same,Population Normal (%),[4],93% and 75%
same,Population Pyknosed Nuclei (%),[4],9% and 11%
same,Population Tubulin-Different-Phenotype (%),[4],29% and 20%
same,Total Cell Count,[4],661 and 444
same,Population Apoptotic (%),[5],20% and 38%
same,Population Fragmented Nuclei (%),[5],11% and 10%
same,Population Healthy Nuclei (%),[5],82% and 80%
same,Population Hoechst High Intensity Objects (%),[5],2% and 4%
same,Population Membrane Permeable-Phenotype (%),[5],1% and 0%
same,Population Mitochondria Different-Phenotype (%),[5],15% and 28%
same,Population Mitotic Cells (%),[5],79% and 61%
same,Population Normal (%),[5],97% and 95%
same,Population Pyknosed Nuclei (%),[5],6% and 8%
same,Population Tubulin-Different-Phenotype (%),[5],11% and 13%
same,Total Cell Count,[5],820 and 534
same,Population Fragmented Nuclei (%),[6],14% and 13%
same,Population Healthy Nuclei (%),[6],79% and 77%
same,Population Hoechst High Intensity Objects (%),[6],4% and 11%
same,Population Membrane Permeable-Phenotype (%),[6],0% and 1%
same,Population Mitochondria Different-Phenotype (%),[6],21% and 30%
same,Population Mitotic Cells (%),[6],77% and 31%
same,Population Normal (%),[6],95% and 88%
same,Population Pyknosed Nuclei (%),[6],6% and 9%
same,Population Tubulin-Different-Phenotype (%),[6],16%
same,Total Cell Count,[6],984 and 567
C[C@@H]1CC(=O)Nc2cccc(-c3ccc4c(c3)c(-c3cnn(C)c3)nn4C)c2N1,Population Apoptotic (%),[1],36% and 60%
same,Population Fragmented Nuclei (%),[1],7% and 5%
same,Population Healthy Nuclei (%),[1],76% and 77%
same,Population Hoechst High Intensity Objects (%),[1],7%
same,Population Membrane Permeable-Phenotype (%),[1],0%
same,Population Mitochondria Different-Phenotype (%),[1],51% and 65%
same,Population Mitotic Cells (%),[1],63% and 39%
same,Population Normal (%),[1],92%
same,Population Pyknosed Nuclei (%),[1],16%
same,Population Tubulin-Different-Phenotype (%),[1],39% and 26%
same,Total Cell Count,[1],305 and 349
same,Population Apoptotic (%),[2],49% and 38%
same,Population Fragmented Nuclei (%),[2],8% and 5%
same,Population Healthy Nuclei (%),[2],74% and 77%
same,Population Hoechst High Intensity Objects (%),[2],5% and 12%
same,Population Membrane Permeable-Phenotype (%),[2],0%
same,Population Mitochondria Different-Phenotype (%),[2],72% and 86%
same,Population Mitotic Cells (%),[2],50% and 62%
same,Population Normal (%),[2],94% and 87%
same,Population Pyknosed Nuclei (%),[2],17% and 16%
same,Population Tubulin-Different-Phenotype (%),[2],62% and 56%
same,Total Cell Count,[2],384 and 345
same,Population Apoptotic (%),[3],38% and 50%
same,Population Fragmented Nuclei (%),[3],10% and 8%
same,Population Healthy Nuclei (%),[3],74% and 79%
same,Population Hoechst High Intensity Objects (%),[3],7% and 6%
same,Population Membrane Permeable-Phenotype (%),[3],0%
same,Population Mitochondria Different-Phenotype (%),[3],37% and 48%
same,Population Mitotic Cells (%),[3],61% and 50%
same,Population Normal (%),[3],92% and 93%
same,Population Pyknosed Nuclei (%),[3],14% and 11%
same,Population Tubulin-Different-Phenotype (%),[3],20% and 16%
same,Total Cell Count,[3],395 and 422
same,Population Apoptotic (%),[4],43% and 57%
same,Population Fragmented Nuclei (%),[4],9% and 8%
same,Population Healthy Nuclei (%),[4],76% and 72%
same,Population Hoechst High Intensity Objects (%),[4],2% and 5%
same,Population Membrane Permeable-Phenotype (%),[4],0%
same,Population Mitochondria Different-Phenotype (%),[4],62% and 68%
same,Population Mitotic Cells (%),[4],56% and 42%
same,Population Normal (%),[4],97% and 94%
same,Population Pyknosed Nuclei (%),[4],13% and 19%
same,Population Tubulin-Different-Phenotype (%),[4],37% and 28%
same,Total Cell Count,[4],472 and 381
same,Population Apoptotic (%),[5],33% and 30%
same,Population Fragmented Nuclei (%),[5],11% and 9%
same,Population Healthy Nuclei (%),[5],80% and 81%
same,Population Hoechst High Intensity Objects (%),[5],1% and 2%
same,Population Membrane Permeable-Phenotype (%),[5],0%
same,Population Mitochondria Different-Phenotype (%),[5],23% and 30%
same,Population Mitotic Cells (%),[5],66% and 69%
same,Population Normal (%),[5],98% and 97%
same,Population Pyknosed Nuclei (%),[5],7% and 9%
same,Population Tubulin-Different-Phenotype (%),[5],13%
same,Total Cell Count,[5],627 and 593
same,Population Apoptotic (%),[6],43% and 42%
same,Population Fragmented Nuclei (%),[6],13% and 12%
same,Population Healthy Nuclei (%),[6],80% and 78%
same,Population Hoechst High Intensity Objects (%),[6],4% and 2%
same,Population Membrane Permeable-Phenotype (%),[6],0%
same,Population Mitochondria Different-Phenotype (%),[6],44% and 53%
same,Population Mitotic Cells (%),[6],56% and 57%
same,Population Normal (%),[6],95% and 97%
same,Population Pyknosed Nuclei (%),[6],6% and 9%
same,Population Tubulin-Different-Phenotype (%),[6],16% and 20%
same,Total Cell Count,[6],636 and 521
